Data taken from ChEMBL document CHEMBL1144999, “Identification of a novel, selective GABA(A) alpha5 receptor inverse agonist which enhances cognition” (J Med Chem, 2003).
pKi: −log10 of the molar value.

Key:
[1] = molecular target: GABA-A receptor; alpha-5/beta-3/gamma-2 (Homo sapiens) (UniProt P18507+P28472+P31644); test: Efficacy for GABA-A receptor alpha-5-beta-3-gamma-2 subunits expressed in Xenopus laevis oocytes by two-electrode voltage clamp recording; type: cell-based; details: Oocyte
Summary of the method: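 Two-electrode voltage clamp on Xenopus laevis oocytes injected with human α5β3γ2 cDNA, recorded 2-4 days after injection. Expression checked with 3 mM GABA; oocytes with currents <0.3 μA rejected. A GABA EC20 was determined per oocyte. Compound applied at a single concentration near 100× Ki. Efficacy (%) = (current with compound/control EC20 current × 100) − 100.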

[2] = molecular target: T1, Gamma-aminobutyric acid receptor subunit alpha-5 (Homo sapiens) (UniProt P31644); test: Binding selectivity for human gamma-aminobutyric-acid A receptor alpha-5 over GABA A alpha1,alpha2 and alpha-3 receptors
T1 sequence (whole entry): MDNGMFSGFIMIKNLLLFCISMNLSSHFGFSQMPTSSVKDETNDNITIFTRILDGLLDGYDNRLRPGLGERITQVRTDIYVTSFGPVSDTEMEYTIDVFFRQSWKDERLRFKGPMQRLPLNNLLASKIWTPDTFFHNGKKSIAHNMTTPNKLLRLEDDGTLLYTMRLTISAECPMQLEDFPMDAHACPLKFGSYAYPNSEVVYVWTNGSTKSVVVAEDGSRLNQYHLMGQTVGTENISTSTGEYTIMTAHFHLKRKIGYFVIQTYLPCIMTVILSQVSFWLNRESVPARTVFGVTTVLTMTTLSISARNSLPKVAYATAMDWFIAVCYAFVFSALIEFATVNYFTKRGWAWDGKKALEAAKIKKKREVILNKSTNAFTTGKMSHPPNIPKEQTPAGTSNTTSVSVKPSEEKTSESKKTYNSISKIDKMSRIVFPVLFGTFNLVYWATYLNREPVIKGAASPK

[3] = molecular target: T2, GABA-A receptor; alpha-3/beta-3/gamma-2 (Homo sapiens, UniProt P18507+P28472+P34903); test: Binding affinity to human gamma-amino butyric-acid A receptor alpha-3-beta-3-gamma-2, using a [3H]-Ro- 15-1788 radioligand; type: protein-complex assay
T2 sequence (P18507 whole entry): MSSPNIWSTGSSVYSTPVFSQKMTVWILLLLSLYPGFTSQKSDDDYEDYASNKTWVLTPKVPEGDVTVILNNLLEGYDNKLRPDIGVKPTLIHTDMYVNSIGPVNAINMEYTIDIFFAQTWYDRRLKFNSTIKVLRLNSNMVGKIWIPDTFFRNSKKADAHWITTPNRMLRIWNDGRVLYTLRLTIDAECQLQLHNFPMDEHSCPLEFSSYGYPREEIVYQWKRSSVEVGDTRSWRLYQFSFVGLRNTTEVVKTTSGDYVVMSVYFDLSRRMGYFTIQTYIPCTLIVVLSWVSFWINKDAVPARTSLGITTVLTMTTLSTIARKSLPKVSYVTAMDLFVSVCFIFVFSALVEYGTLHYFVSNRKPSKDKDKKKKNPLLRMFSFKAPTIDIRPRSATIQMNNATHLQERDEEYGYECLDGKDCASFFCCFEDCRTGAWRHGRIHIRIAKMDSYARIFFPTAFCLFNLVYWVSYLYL
T2 sequence (P28472 whole entry): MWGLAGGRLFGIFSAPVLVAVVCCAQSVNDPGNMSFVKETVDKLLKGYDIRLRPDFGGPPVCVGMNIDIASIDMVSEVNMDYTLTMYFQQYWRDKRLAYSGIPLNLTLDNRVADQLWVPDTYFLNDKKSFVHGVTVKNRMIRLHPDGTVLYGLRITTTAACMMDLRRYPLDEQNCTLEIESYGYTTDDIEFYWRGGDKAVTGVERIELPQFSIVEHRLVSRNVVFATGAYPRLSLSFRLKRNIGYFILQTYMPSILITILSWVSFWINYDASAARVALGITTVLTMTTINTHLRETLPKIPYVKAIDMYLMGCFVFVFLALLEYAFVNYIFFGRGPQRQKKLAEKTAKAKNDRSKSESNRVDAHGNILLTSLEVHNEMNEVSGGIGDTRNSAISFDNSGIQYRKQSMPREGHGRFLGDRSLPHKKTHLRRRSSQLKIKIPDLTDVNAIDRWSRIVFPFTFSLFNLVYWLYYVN
T2 sequence (P34903 whole entry): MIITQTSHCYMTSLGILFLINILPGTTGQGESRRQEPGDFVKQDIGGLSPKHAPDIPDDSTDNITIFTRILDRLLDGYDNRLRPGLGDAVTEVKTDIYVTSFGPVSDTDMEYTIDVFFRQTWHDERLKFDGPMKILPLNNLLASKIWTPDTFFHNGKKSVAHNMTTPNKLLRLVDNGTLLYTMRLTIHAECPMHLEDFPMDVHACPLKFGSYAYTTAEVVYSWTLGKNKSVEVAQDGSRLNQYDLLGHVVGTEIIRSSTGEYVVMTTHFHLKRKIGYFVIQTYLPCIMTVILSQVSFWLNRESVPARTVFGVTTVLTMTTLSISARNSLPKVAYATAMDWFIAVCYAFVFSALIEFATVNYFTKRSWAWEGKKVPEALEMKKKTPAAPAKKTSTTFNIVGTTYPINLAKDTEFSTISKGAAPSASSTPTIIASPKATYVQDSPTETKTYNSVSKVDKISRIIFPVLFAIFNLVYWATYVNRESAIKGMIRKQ
Summary of the method: (§1)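 Displacement of [3H]Ro 15-1788 binding from harvested L(tk-) cells stably expressing human recombinant GABA-A receptors with β3 and γ2 subunits plus α1, α2, α3 or α5. […] Ki given as geometric mean ± SEM of three independent determinations.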

[4] = molecular target: T3, GABA-A receptor; alpha-1/beta-3/gamma-2 (Homo sapiens, UniProt P14867+P18507+P28472); test: Binding affinity to human gamma-aminobutyric-acid A receptor alpha-1-beta-3-gamma-2, determined using [3H]-Ro- 15-1788 radioligand; type: protein-complex assay; summary of the method: as §1
T3 sequence (P14867 whole entry): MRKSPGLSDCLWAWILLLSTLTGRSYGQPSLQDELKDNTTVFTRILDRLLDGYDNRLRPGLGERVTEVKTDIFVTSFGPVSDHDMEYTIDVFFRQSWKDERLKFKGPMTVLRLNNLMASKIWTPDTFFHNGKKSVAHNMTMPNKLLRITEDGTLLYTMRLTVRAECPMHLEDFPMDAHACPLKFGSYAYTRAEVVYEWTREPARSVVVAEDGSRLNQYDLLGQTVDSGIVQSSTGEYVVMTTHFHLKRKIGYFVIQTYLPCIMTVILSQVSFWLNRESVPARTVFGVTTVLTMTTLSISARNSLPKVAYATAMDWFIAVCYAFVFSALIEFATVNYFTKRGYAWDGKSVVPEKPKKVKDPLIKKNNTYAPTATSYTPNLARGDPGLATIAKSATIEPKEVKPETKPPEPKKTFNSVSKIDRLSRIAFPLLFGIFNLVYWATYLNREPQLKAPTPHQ
T3 sequence (P18507 whole entry): T2 sequence (P18507 whole entry)
T3 sequence (P28472 whole entry): T2 sequence (P28472 whole entry)

[5] = molecular target: T4, GABA-A receptor; alpha-2/beta-3/gamma-2 (Homo sapiens, UniProt P18507+P28472+P47869); test: Binding affinity to human gamma-amino butyric-acid A receptor alpha-2-beta-3-gamma-2, using a [3H]-Ro- 15-1788 radioligand; type: protein-complex assay; summary of the method: as §1
T4 sequence (P18507 whole entry): T2 sequence (P18507 whole entry)
T4 sequence (P28472 whole entry): T2 sequence (P28472 whole entry)
T4 sequence (P47869 whole entry): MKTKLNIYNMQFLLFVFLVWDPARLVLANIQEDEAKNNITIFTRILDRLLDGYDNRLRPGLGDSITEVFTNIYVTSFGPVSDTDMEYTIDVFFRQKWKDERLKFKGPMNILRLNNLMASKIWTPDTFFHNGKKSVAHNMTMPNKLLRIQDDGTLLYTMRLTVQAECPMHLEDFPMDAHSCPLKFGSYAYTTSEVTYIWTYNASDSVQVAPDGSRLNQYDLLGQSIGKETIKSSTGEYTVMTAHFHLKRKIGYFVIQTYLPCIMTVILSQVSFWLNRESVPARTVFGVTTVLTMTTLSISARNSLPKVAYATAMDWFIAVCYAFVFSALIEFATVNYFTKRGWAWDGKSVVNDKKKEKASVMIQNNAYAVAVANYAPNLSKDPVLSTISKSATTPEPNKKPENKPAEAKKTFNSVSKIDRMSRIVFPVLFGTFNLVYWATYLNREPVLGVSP

[6] = molecular target: T5, GABA-A receptor; alpha-5/beta-3/gamma-2 (Homo sapiens, UniProt P18507+P28472+P31644); test: Binding affinity to human GABA A alpha-5-beta-3-gamma-2 receptor, using a [3H]-Ro- 15-1788 radioligand; type: protein-complex assay; summary of the method: as §1
T5 sequence (P18507 whole entry): T2 sequence (P18507 whole entry)
T5 sequence (P28472 whole entry): T2 sequence (P28472 whole entry)
T5 sequence (P31644 whole entry): T1 sequence (whole entry)

Efficacy [1] | Selectivity [2] | pKi [3] | pKi [4] | pKi [5] | pKi [6] | Compound
-3 | 13 | – | – | – | – | CSc1sc(-c2cc[nH]n2)c2c1C(=O)CC(C)(C)C2
– | 6 | – | – | – | – | CC(C)Sc1sc(-c2cc[nH]n2)c2c1C(=O)CC(C)(C)C2
– | > 2 | < 6.52 | < 6.52 | < 6.52 | 6.88 | CNc1sc(-c2cc[nH]n2)c2c1C(=O)CC(C)(C)C2
– | 11 | – | – | – | – | CC1(C)CC(=O)c2c(SCCO)sc(-c3cc[nH]n3)c2C1
– | 22 | 6.62 | 6.68 | 6.79 | 7.96 | CCc1sc(-c2cc[nH]n2)c2c1C(=O)CC(C)(C)C2
-2 | 22 | 7.06 | 7.14 | 7.36 | 8.41 | CC(C)Nc1sc(-c2cc[nH]n2)c2c1C(=O)CC(C)(C)C2
-7 | 34 | 7.32 | 8.37 | 7.72 | 8.85 | CC1(C)CC(=O)c2c(Sc3nccs3)sc(-c3cc[nH]n3)c2C1
– | 9 | 7.39 | 7.66 | 7.55 | 8.34 | CCCSc1sc(-c2cc[nH]n2)c2c1C(=O)CC(C)(C)C2
– | 10 | – | – | – | – | CCSc1sc(-c2cc[nH]n2)c2c1C(=O)CC(C)(C)C2
– | 10 | 6.74 | 7.24 | 6.74 | 7.74 | CCCCSc1sc(-c2cc[nH]n2)c2c1C(=O)CC(C)(C)C2
– | > 2 | < 6.52 | < 6.52 | < 6.52 | 6.77 | CC1(C)CC(=O)c2c(SC(C)(C)C)sc(-c3cc[nH]n3)c2C1
– | 18 | 7.16 | 6.92 | 6.74 | 7.82 | CC(C)Oc1sc(-c2cc[nH]n2)c2c1C(=O)CC(C)(C)C2
– | 13 | 7.30 | 7.22 | 7.34 | 8.33 | CC1(C)CC(=O)c2c(SCCCO)sc(-c3cc[nH]n3)c2C1
– | – | < 6.52 | < 6.52 | < 6.52 | < 6.52 | CC1(C)CC(=O)c2csc(-c3cc[nH]n3)c2C1
– | 8 | 7.74 | 8.00 | 8.12 | 8.62 | CC1(C)CC(=O)c2c(Sc3cccs3)sc(-c3cc[nH]n3)c2C1
– | > 5 | < 6.52 | < 6.52 | < 6.52 | 7.17 | COc1sc(-c2cc[nH]n2)c2c1C(=O)CC(C)(C)C2
– | > 4 | < 6.52 | < 6.52 | < 6.52 | 7.11 | CC1(C)CC(=O)c2c(NCCO)sc(-c3cc[nH]n3)c2C1

Further lines, the compound ahead of its results:

Compound | Efficacy [1] | Selectivity [2] | pKi [3] | pKi [4] | pKi [5] | pKi [6]
CSc1sc(-c2ccccn2)c2c1C(=O)CC(C)(C)C2 | -31 | 26 | – | – | – | –
CSc1sc(-c2ccncc2)c2c1C(=O)CC(C)(C)C2 | -20 | 19 | – | – | – | –
CSc1sc(-c2nccs2)c2c1C(=O)CC(C)(C)C2 | -24 | 28 | – | – | – | –
CSc1sc(-c2ccccc2)c2c1C(=O)CC(C)(C)C2 | – | – | < 6.52 | < 6.52 | < 6.52 | < 6.52
CSc1sc(-c2ncn(C)n2)c2c1C(=O)CC(C)(C)C2 | – | 14 | 6.99 | 6.57 | 7.31 | 7.72
CSc1sc(-c2cccnc2)c2c1C(=O)CC(C)(C)C2 | -40 | 28 | – | – | – | –
CC1(C)CC(=O)c2c(SCCO)sc(-c3ccccn3)c2C1 | -39 | 20 | – | – | – | –
CSc1sc(-c2cncs2)c2c1C(=O)CC(C)(C)C2 | – | 12 | 6.80 | 6.76 | 6.79 | 7.82
CSc1sc(-c2ccc[nH]2)c2c1C(=O)CC(C)(C)C2 | – | > 4 | < 6.52 | < 6.52 | < 6.52 | 7.07
CSc1sc(-c2nc(C)no2)c2c1C(=O)CC(C)(C)C2 | – | > 8 | 6.73 | < 6.52 | < 6.52 | 7.43
CC1(C)CC(=O)c2c(SCCCO)sc(-c3nccs3)c2C1 | 25 | 17 | 7.32 | 7.10 | 7.32 | 8.33
CC1(C)CC(=O)c2c(Sc3nccs3)sc(-c3nccs3)c2C1 | -5 | 28 | 7.55 | 7.62 | 7.41 | 8.85
